Shown are actives, neighbours in structure and some others; about 2.2% of the full set was active somewhere.
rCAG binder-1: binders of r(CAG) RNA repeats, primary screen, biochemical, fluorescence; inhibition, % at 3 µM; 1.3% of 370,000 active; r(CAG) RNA repeat, TO-PRO-1 dye displacement fluorescence;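 active = inhibition above the plate cutoff, the mean of all test compounds on that plate plus 3 SD, cut at about 35% in these data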;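 also: 0% = DMSO alone and 100% = 100 µM mitoxantrone as full dye displacement; higher means more dye released from RNA so lower well fluorescence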
ARFGAP1 inh: inhibitors of rat ARFGAP1 GAP activity, primary screen, biochemical, fluorescence polarization, GDP tracer; Arfgap1-stimulated ARF1 GTP hydrolysis, GDP FP detection; inhibition, % at 16.5 µM; 0.26% of 360,000 active; AID 651572, 2012;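 active = inhibition above a per-plate limit, mean inhibition of low control wells plus 3 SD, cut at about 25% in these data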;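 also: 0% = DMSO wells with enzyme and 100% = wells lacking Arfgap1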
Target sequence (Q62848 1-136 limits assumed): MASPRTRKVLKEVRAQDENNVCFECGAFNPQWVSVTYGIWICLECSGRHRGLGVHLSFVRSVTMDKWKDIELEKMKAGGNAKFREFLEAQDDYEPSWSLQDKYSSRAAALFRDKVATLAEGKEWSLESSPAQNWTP
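Assay system: Rat Arfgap1 GAP domain (His6, aa 1-136), purified enzyme | Buffer or medium: HEPES 25 mM pH 7.5, NaCl 150 mM, MgCl2, DTT | Schedule: GTP hydrolysis reaction 2 h at 25 °C | Signal: FP of antibody-bound GDP Alexa 633 tracer, ex 620/em 688 nm | Measure: Percent inhibition of Arfgap1-stimulated GTP hydrolysis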
ASAP1 GAP inh: inhibitors of human ASAP1 ArfGAP activity, primary screen, biochemical, fluorescence polarization; 0.19% of 360,000 active; ASAP1-stimulated ARF1 GTP hydrolysis, GDP FP detection; inhibition, % at 16.5 µM; Arf-GAP with SH3 domain, ANK repeat and PH domain-containing protein 1 (Homo sapiens), …; in the data active = inhibition above about 25%;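 also: 0% = vehicle with enzyme and substrate and 100% = no enzyme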
Target sequence (Q9ULH1 325-724 limits assumed): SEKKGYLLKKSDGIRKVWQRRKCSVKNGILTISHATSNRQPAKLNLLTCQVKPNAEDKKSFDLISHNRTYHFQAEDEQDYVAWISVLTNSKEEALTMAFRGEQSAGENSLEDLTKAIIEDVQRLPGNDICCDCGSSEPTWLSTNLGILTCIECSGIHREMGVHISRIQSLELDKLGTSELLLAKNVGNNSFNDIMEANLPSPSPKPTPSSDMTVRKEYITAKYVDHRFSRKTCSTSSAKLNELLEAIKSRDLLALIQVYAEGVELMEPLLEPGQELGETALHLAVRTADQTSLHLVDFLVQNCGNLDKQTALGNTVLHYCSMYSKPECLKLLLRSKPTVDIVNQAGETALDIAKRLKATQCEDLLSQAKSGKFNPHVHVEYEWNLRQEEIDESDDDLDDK
NadD block: inhibitors of S. aureus NadD, primary screen, biochemical, colorimetric, uHTS | 0.78% of 360,000 active | purified NadD enzyme, colorimetric absorbance read-out | inhibition, % at 20 µM | Nicotinate-nucleotide adenylyltransferase NadD (Staphylococcus aureus N315) | AID 602399, 2012; in the data active = inhibition above about 26%
rCAG binder conf: small molecules binding CAG repeat RNA – biochemical, fluorescence, confirmation; shares compounds with rCAG binder-1; inhibition, % at 3 µM; 70% of 4,300 active; r(CAG) RNA repeat, TO-PRO-1 dye displacement fluorescence; AID 652065, 2013;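 active = inhibition above a per-plate cutoff, the mean inhibition of sample wells plus 3 SD, cut at about 35% in these data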;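 also: loss of TO-PRO-1 fluorescence as compound displaces dye from 1x1 AA loop RNA; 0% = DMSO only wells and 100% = 100 µM mitoxantrone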
dCAG dye counter: displacement of TO-PRO-1 from CAG DNA duplex, counter-screen for rCAG RNA repeat binder project, biochemical, fluorescence, TO-PRO-1 dye, d(CAG) DNA oligo. inhibition, % at 3 µM. AID 652068, 2013. shares compounds with rCAG binder-1. 94% of 4,300 active. d(CAG) DNA oligo TO-PRO-1 dye displacement;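 active = inhibition above its plate's cutoff, the mean test-well inhibition plus 3 SD, cut at about 4.8% in these data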;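 also: 0% = DNA dye mix with DMSO and 100% = 100 µM mitoxantrone; hits displace the dye from DNA and so lower well fluorescence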
DNA CAG DR: inhibitors of DNA CAG/GTC TO-PRO-1 complex, dose response, counter-screen for rCAG RNA repeat binder project, biochemical, fluorescence, TO-PRO-1 dye; shares compounds with rCAG binder-1; DNA CAG/GTC duplex TO-PRO-1 dye displacement fluorescence; IC50, µM; 20% of 250 active; AID 686960, 2013; in the data active = IC50 below about 10 µM
dCAG DNA bind: TO-PRO-1 dye complex inhibitors on d(CAG) DNA, dose response, counter-screen, biochemical, fluorescence, late stage. shares compounds with rCAG binder-1. d(CAG) DNA duplex TO-PRO-1 dye displacement. IC50, µM. 80% of 30 active. AID 720649, 2013
rCAG binder-2: molecules binding r(CAG) RNA repeats, late stage dose response, late-stage follow-up, biochemical, fluorescence, dose response, powder samples; 100% of 30 active; IC50, µM; r(CAG) RNA TO-PRO-1 dye displacement; shares compounds with rCAG binder-1
Starred values were filed as active, the others as inactive; i = inactive; nt = no result given. Unless noted, no rule for the calls is given here.

SMILES	rCAG binder-1	ARFGAP1 inh	ASAP1 GAP inh	NadD block	rCAG binder conf	dCAG dye counter	others
Nc1[nH]c(C(=O)c2ccc(Br)cc2)c(-c2ccc(F)cc2)c1C(=O)NCCc1c[nH]c2ccccc12	6	0	2	nt	nt	nt
CCOC(=O)N1CCc2c(sc(NC(=O)c3ccc(S(=O)(=O)N4CCCC4)cc3)c2C#N)C1	84*	3	12	15	57*	19*
N#CC1=C(N)n2c(s/c(=C\c3ccco3)c2=O)=C(C#N)C1c1ccco1 (stereo not drawn)	54*	0	-9	50*	38*	18*	DNA CAG DR=i
CCOc1ccc(-c2csc(NC(=O)CSC3=NC(=O)CN3C(C)=O)n2)c2ccccc12	2	7	7	3	nt	nt
O=C(O)c1cc(N/N=C/c2ccc(-c3ccc(F)cc3)o2)ccc1Cl	56*	-11	15	4	38*	12*
O=C(O)CNc1nc(NCc2ccc(Cl)cc2)ccc1[N+](=O)[O-]	8	-15	-2	5	nt	nt
Cc1ccc(C)c(-c2cc(C(=O)Nc3nccs3)c3ccccc3n2)c1	7	-3	5	14	nt	nt
CCOC(=O)[C@@]12CCC3=C1N(CCC3)C(=O)[C@H](CC(=O)NCCCOC)C2	1	nt	nt	nt	nt	nt
Cc1cc(/C=N/NC(=O)c2cccc(N(C)C)c2)c(C)n1-c1cc(C(=O)O)cc(C(=O)O)c1	nt	nt	nt	7	nt	nt
COc1cc(Nc2nc3ccccc3nc2NS(=O)(=O)c2ccc([N+](=O)[O-])cc2)cc(OC)c1OC	6	-6	4	4	nt	nt
Cc1ccc(NC(=S)N(Cc2ccco2)C2CCN(C(C)C)CC2)cc1	37*	2	6	-6	0	1
CCN(CC)S(=O)(=O)c1ccc(N2CCOCC2)c(NS(=O)(=O)c2ccc(Cl)s2)c1	44*	22	1	0	39*	10*
Cc1ccc(Cn2cc(CN3[C@H](Cc4ccccc4)COc4cc(Br)ccc4S3(=O)=O)nn2)cc1	5	nt	nt	nt	nt	nt
Cc1ccc(S(=O)(=O)N2CCOCC2)cc1C(=O)Nc1cc(S(=O)(=O)N2CCCCC2)ccc1O	31	3	2	8	nt	nt
Cc1ccc(NC(=S)N(Cc2ccc(Br)cc2)Cc2ccc(C(=O)O)cc2)cc1C	54*	-6	7	7	71*	31*	DNA CAG DR=i;dCAG DNA bind=4.6*;rCAG binder-2=2*
FC(F)(F)c1cc(Cl)c2nc(-c3ccc(Cl)cc3)c(Cc3ccsc3)n2c1	51*	-22	-6	24	16	6.1*
CC(C)(C)OC(=O)[C@H](Cc1ccccc1)NCC(=O)OCc1ccc(C(=O)NCc2ccccc2)cc1	1	nt	nt	nt	nt	nt
CC(C)S(=O)(=O)C1=NSC2=NC(=O)/C(=C\c3ccc(-c4cccc(C(=O)O)c4)o3)C(=N)N21	72*	-18	2	2	74*	29*	DNA CAG DR=i;dCAG DNA bind=1.3*;rCAG binder-2=0.33*
O=C(O)c1[nH]c2ccc(Cl)cc2c1CC(=O)N1CCN(c2ccccc2)CC1	41*	-2	-6	9	42*	12*
Cc1ccc(C)c(N(C)S(=O)(=O)c2ccc3[nH]cc(C(=O)NCCN4CCOCC4)c(=O)c3c2)c1	6	-5	-1	1	nt	nt
COC(=O)c1sc(-c2ccc(C(C)(C)C)cc2)cc1NC(=O)CCC(=O)O	72*	-16	-7	0	72*	29*
CC1=NN2C(=N)/C(=C\c3ccc(SCc4ccccc4)o3)C(=O)N=C2S1	17	-3	5	20	nt	nt
COc1cc(/C=C2/C(=O)NN(c3cccc(F)c3)C2=O)ccc1OC(=O)c1ccco1	46*	4	-12	21	82*	44*
COc1cc(NS(=O)(=O)c2ccc(NC(=O)COc3ccc(C)cc3C)cc2)nc(OC)n1	45*	2	-2	0	46*	14*
O=C(NNC(=O)c1ccccc1Cl)c1ccc(-n2cncn2)c([N+](=O)[O-])c1	5	-3	-6	-5	nt	nt
SMILES	rCAG binder-1	ARFGAP1 inh	ASAP1 GAP inh	NadD block	rCAG binder conf	dCAG dye counter	others
COc1ccc(-c2sc(C(=O)c3ccc(Cl)cc3Cl)cc2CC(=O)O)cc1	54*	1	-6	-7	56*	17*
COC(=O)C(C)N1C(=O)S/C(=C\c2ccc(-c3ccc(C(=O)O)cc3C)o2)C1=O (stereo not drawn)	44*	-1	13	18	33	7.8*
CC(C)(C)c1ccc(CC(=O)N2CCC2(C)C(=O)NS(=O)(=O)c2ccc(Cl)cc2)cc1 (stereo not drawn)	37*	0	12	3	52*	17*
COc1ccc(C2C(C#N)=C(N)N(c3sc4c(c3C#N)CCCC4)C3=C2C(=O)CC(C)(C)C3)cc1 (stereo not drawn)	nt	nt	nt	15	nt	nt
N#Cc1c(NC(=O)CCN2C(=O)c3ccccc3C2=O)oc(-c2ccccc2)c1-c1ccccc1	9	6	0	1	nt	nt
COc1ccc(Br)cc1CNC(=O)Cc1c(C(=O)O)[nH]c2ccc(Cl)cc12	58*	-2	7	0	45*	11*
CN(C)[C@H]1CCN(c2cccc3c2S(=O)(=O)N(C2CC2)CCCO3)C1	3	nt	nt	nt	nt	nt
CCOc1ccc(Cl)cc1-c1cc(C(=O)Nc2ccc(C(C)C)cc2)[nH]n1	10	-6	-2	1	nt	nt
C[C@H](O)[C@@]1(O)CC[C@H]2[C@@H]3CC[C@@H]4C[C@H](O)CC[C@]4(C)[C@H]3CC[C@@]21C	-5	-3	1	-2	nt	nt
CCc1nnc(NS(=O)(=O)c2ccc(NC(=O)c3ccc([N+](=O)[O-])s3)cc2)s1	61*	1	-3	-1	48*	15*
O=C(O)c1ccc(S(=O)(=O)N(CCc2ccccc2)Cc2ccc(Cl)cc2)cc1	72*	-2	4	0	71*	34*	DNA CAG DR=i
CCOc1ccc(-c2ccc(/C=C3/C(=N)N4C(C)=CSC4=NC3=O)o2)c([N+](=O)[O-])c1	49*	7	0	32*	31	12*
O=C(Nc1ccccc1Cc1ccccc1)c1ccccc1NS(=O)(=O)c1ccc(Cl)s1	91*	-14	-2	22	91*	66*

Source: PubChem BioAssay (several laboratories)
